As a reminder, the EC50 is the midpoint of the concentration-response curve.

Here are results for one molecule from ChEMBL document CHEMBL4270555, “Synthesis and biological evaluation of magnolol derivatives as melatonergic receptor agonists with potential use in depression” (Eur J Med Chem, 2018).

Molecules are shown by their SMILES. Calls of active or inactive are those of the source. No cut-off for these calls is given here.

For series [1], the system named is Mus musculus. In words: Increase in 5-hydroxyindole-3-acetic acid level in Kunming mouse hippocampus at 40 mg/kg, po treated for 7 days by HPLC-ECD analysis. Format: functional, organism-based. In short, it runs like this: (§1)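 Male Kunming mice (18–20 g) given vehicle or 40 mg/kg for 7 days, then killed by cervical dislocation. Frontal cortex, hippocampus, striatum, hypothalamus and thalamus dissected on ice, homogenized in ice-cold 0.2 M perchloric acid with 0.1 mM EDTA, centrifuged 15,000 rpm, 20 min, 4 °C. Supernatant analysed by HPLC-ECD at +0.50 V; phosphate/octanesulfonate mobile phase pH 3.0 with 12% methanol. Levels in ng/g, mean ± SEM.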

The nature of series [2]: Drug metabolism in Sprague-Dawley rat urine assessed as 1-(2'-hydroxy-5'-(1-hydroxyallyl)-6-((2S,3R,4S,5S,6R)-3,4,5-trihydroxy-6-(hydroxymethyl)tetrahydro-2H-pyran-2-yloxy)biphenyl-3-yl)prop-2-en-1-one formation at 100 mg/kg, po by UPLC-IT-TOF-MS analysis. The conditions noted are these: in vivo. Format: ADME, organism-based. An outline of the steps:
(§2)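 Male/unspecified SD rats (n = 6) housed individually in metabolic cages, dosed orally at 100.0 mg/kg; controls given 0.5% CMC-Na orally. Plasma, urine and faeces collected. LC-IT-TOF-MS on C18 column at 30 °C, formic acid (0.05%) water/acetonitrile gradient 5–100% B over 18 min, 0.2 mL/min; positive and negative ion modes with automatic MS/MS.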

Series [3] relates to Mus musculus. In words: Effect on 5-hydroxytryptamine level in Kunming mouse hippocampus at 40 mg/kg, po treated for 7 days by HPLC-ECD analysis. Type of series: functional, organism-based. In short, it runs like this: as §1
For series [4], the system named is Rattus norvegicus. As to the kind of experiment: Toxicity in Sprague-Dawley rat assessed as change in sensory nervous system responses at 2000 mg/kg, po measured continuously for first 4 hrs followed by measured every hour for next 24 hrs and at 6 hrs intervals for following 48 hrs post dose. Type of series: organism-based. The conditions noted are these: in vivo. In short, it runs like this: (§3)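 Followed OECD 425 in adult SD rats (180–220 g), three groups of six. Vehicle control received 0.5% CMC-Na orally; separate male and female groups received 2000 mg/kg orally. Endpoints observed: behaviour, breathing, cutaneous effects, sensory nervous system responses, gastrointestinal effects and deaths.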

The subject of series [5] is Mus musculus. In words: Increase in ratio of 5-hydroxyindole-3-acetic acid to 5-hydroxytryptamine level in Kunming mouse hypothalamus at 40 mg/kg, po treated for 7 days by HPLC-ECD analysis. Type of series: functional, organism-based. An outline of the steps: as §1
Series [6] can be described thus: Drug metabolism in Sprague-Dawley rat feces assessed as 2S,3S,4S,5R,6S)-6-(5,5'-diallyl-2'-((2S,3R,4S,5S,6R)-3,4,5-trihydroxy-6-(hydroxymethyl)tetrahydro-2H-pyran-2-yloxy)biphenyl-2-yloxy)-3,4,5-trihydroxytetrahydro-2H-pyran-2-carboxylic acid formation at 100 mg/kg, po by UPLC-IT-TOF-MS analysis. Format: ADME, organism-based. The following applies: in vivo. In short, it runs like this:
(§4)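 Rats (n = 6) housed in metabolic cages received 100.0 mg/kg orally; controls received 0.5% CMC-Na. Plasma, urine and faeces were collected and analyzed by LC-IT-TOF-MS on a C18 column at 30 °C. Gradient 5–100% acetonitrile with 0.05% formic acid over 18 min at 0.2 mL/min; positive and negative ion MS/MS.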

Series [7] can be described thus: Drug metabolism in Sprague-Dawley rat urine assessed as (2S,3S,4S,5R,6S)-6-(5,5'-diallyl-2'-methoxybiphenyl-2-yloxy)-3,4,5-trihydroxytetrahydro-2H-pyran-2-carboxylic acid formation at 100 mg/kg, po by UPLC-IT-TOF-MS analysis. The conditions noted are these: in vivo. Type of series: ADME, organism-based. In short, it runs like this:
as §2

Series [8] can be described thus: Retention time of the compound by UPLC-IT-TOF-MS analysis. Type of series: physicochemical. An outline of the steps:
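Retention on C18 column (100 × 2.1 mm, 1.8 µm) at 30 °C; mobile phase A 0.05% formic acid in water, B 0.05% formic acid in acetonitrile, 0.2 mL/min, linear 5–100% B over 0–18.0 min; IT-TOF-MS detection in positive and negative modes.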

Series [9] deals with Rattus norvegicus. In words: Toxicity in Sprague-Dawley rat assessed as caustic injuries at 2000 mg/kg, po measured over 4 hrs. Type of series: organism-based. The following applies: in vivo. An outline of the steps:
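Following OECD 425, adult SD rats (180–220 g), six per group: vehicle (0.5% CMC-Na) controls, plus males and females given 2000 mg/kg orally. Watched continuously for 4 h for behaviour, breathing, cutaneous, sensory and gastrointestinal signs, then hourly to 24 h and every 6 h for the next 48 h.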

Series [10] in a line: Drug metabolism in Sprague-Dawley rat urine assessed as (2S,3S,4S,5R,6S)-3,4,5-trihydroxy-6-(5-(1-hydroxyallyl)-5'-(2-hydroxypropyl)-2'-methoxybiphenyl-2-yloxy)tetrahydro-2H-pyran-2-carboxylic acid formation at 100 mg/kg, po by UPLC-IT-TOF-MS analysis. Format: ADME, organism-based. The conditions noted are these: in vivo. An outline of the steps: as §2
Series [11] deals with T1, Melatonin receptor type 1B (Homo sapiens, UniProt P49286).
T1 sequence (P49286 whole entry): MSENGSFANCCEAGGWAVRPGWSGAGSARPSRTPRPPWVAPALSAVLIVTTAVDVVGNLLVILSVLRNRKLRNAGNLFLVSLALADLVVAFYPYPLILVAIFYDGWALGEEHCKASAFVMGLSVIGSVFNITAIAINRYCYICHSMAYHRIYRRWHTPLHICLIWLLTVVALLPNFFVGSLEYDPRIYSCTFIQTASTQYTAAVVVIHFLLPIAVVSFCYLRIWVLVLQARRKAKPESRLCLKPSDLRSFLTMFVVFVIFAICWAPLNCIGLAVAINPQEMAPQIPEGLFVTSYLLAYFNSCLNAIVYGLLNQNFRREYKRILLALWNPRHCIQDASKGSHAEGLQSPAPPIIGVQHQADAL
In words: Agonist activity at human MT2 receptor expressed in HEK293 cells after 24 hrs by Fluo-8 dye-based calcium assay. Type of series: functional, cell-based. An outline of the steps: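 Fluo-8 calcium flux in HEK293 cells stably expressing human MT1 or MT2, grown in DMEM + 10% FBS at 37 °C, seeded 4×10^4/well and incubated 24 h. Compounds in DMSO/HBSS at several concentrations; fluorescence read at room temperature (ex 485, em 525 nm). Triplicate wells, three independent experiments; EC50 by nonlinear regression.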

Series [12] deals with Mus musculus. In words: Increase in 5-hydroxyindole-3-acetic acid level in Kunming mouse frontal cortex at 40 mg/kg, po treated for 7 days by HPLC-ECD analysis. Type of series: functional, organism-based. An outline of the steps:
as §1

In series [13] the test system is Rattus norvegicus. As to the kind of experiment: Toxicity in Sprague-Dawley rat assessed as change in breathing rate at 2000 mg/kg, po measured continuously for first 4 hrs followed by measured every hour for next 24 hrs and at 6 hrs intervals for following 48 hrs post dose. Format: organism-based. The conditions noted are these: in vivo. An outline of the steps:
as §3

The nature of series [14]: Drug metabolism in Sprague-Dawley rat plasma assessed as (2S,3R,4S,5S,6R)-2-(5'-allyl-2'-hydroxy-5-(1-hydroxyallyl)biphenyl-2-yloxy)-6-(hydroxymethyl)tetrahydro-2H-pyran-3,4,5-triol formation at 100 mg/kg, po by UPLC-IT-TOF-MS analysis. The conditions noted are these: in vivo. Format: ADME, organism-based. In short, it runs like this:
as §4

The nature of series [15]: Drug metabolism in Sprague-Dawley rat plasma assessed as 1-(2'-hydroxy-5'-(1-hydroxyallyl)-6-((2S,3R,4S,5S,6R)-3,4,5-trihydroxy-6-(hydroxymethyl)tetrahydro-2H-pyran-2-yloxy)biphenyl-3-yl)prop-2-en-1-one formation at 100 mg/kg, po by UPLC-IT-TOF-MS analysis. The following applies: in vivo. Format: ADME, organism-based. In short, it runs like this:
as §4

Series [16] in a line: Drug metabolism in Sprague-Dawley rat feces assessed as 5,5'-bis(1-hydroxyallyl)biphenyl-2,2'-diol formation at 100 mg/kg, po by UPLC-IT-TOF-MS analysis. The following applies: in vivo. Format: ADME, organism-based. In short, it runs like this:
as §4

Turning to `C=CCc1ccc(O)c(-c2cc(CC=C)ccc2O[C@@H]2O[C@H](CO)[C@@H](O)[C@H](O)[C@H]2O)c1`, the outcome in the series with Mus musculus [1], in the series on Mus musculus [5] and in the series with Mus musculus [12] was Active. The Drug metabolism result was “Metabolite_Detected” in series [2]; “Metabolite_Detected” in series [6]; “Metabolite_Detected” in [7]; “Metabolite_Detected” in [10]; “Metabolite_Notdetected” in [14]; “Metabolite_Notdetected” in series [15]. In addition, in series [16], the Drug metabolism result was “Metabolite_Detected”. Moreover, the result in the series on Mus musculus [3] was inactive. Also, the Activity result in the series with Rattus norvegicus [4], in the series on Rattus norvegicus [9] and in the series on Rattus norvegicus [13] was “Non-Toxic” each time. The Retention_time in series [8] came out at 11.23 min. For the same molecule, the EC50 in series [11] is 383 µM.
